# Rpn11 block: Rpn11 (PSMD14) deubiquitinase inhibitors, primary screen, biochemical, fluorescence polarization, uHTS | 26S proteasome non-ATPase regulatory subunit 14 (Homo sapiens), O00487 | human 26S proteasome, Ub4-pepOG fluorescence polarization; 20S core pre-blocked with epoxomicin | inhibition, % at 20 µM | 0.59% of 360,000 active;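 active = inhibition at 20 µM, scaled to each plate's controls, above about 33%, limit read from the data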
# PP1 counter: PP1-alpha phosphatase inhibitors, primary screen, counter-screen for PP5 inhibitor project, biochemical, fluorescence, OMFP substrate, single point | Serine/threonine-protein phosphatase PP1-alpha catalytic subunit (Homo sapiens), P62136 | purified PP1alpha | inhibition, % at 6.7 µM | 0.9% of 320,000 active;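 active = inhibition above the mean inhibition of all tested compounds plus 3 SD, computed separately for each screening campaign, cut at about 15% in these data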
# Target sequence (P62136 whole entry, looked up): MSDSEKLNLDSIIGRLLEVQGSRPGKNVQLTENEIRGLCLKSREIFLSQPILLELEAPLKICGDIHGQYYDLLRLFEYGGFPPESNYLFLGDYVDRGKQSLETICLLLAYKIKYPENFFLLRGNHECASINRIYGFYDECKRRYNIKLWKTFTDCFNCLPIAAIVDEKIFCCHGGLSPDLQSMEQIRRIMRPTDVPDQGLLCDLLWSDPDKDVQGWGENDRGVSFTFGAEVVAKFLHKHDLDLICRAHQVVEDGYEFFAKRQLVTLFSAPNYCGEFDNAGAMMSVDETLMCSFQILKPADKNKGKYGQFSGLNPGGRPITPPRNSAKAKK
# TPT1 inhibitor: Candida albicans TPT1 enzyme inhibitors, primary screen, biochemical, fluorescence polarization; tRNA 2'-phosphotransferase TPT1 (Candida albicans SC5314); recombinant caTPT1, FP RNA substrate dephosphorylation; inhibition, % at 5 µM; 0.81% of 300,000 active;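 active = inhibition above the mean of all tested compounds plus 3 SD, set per screening campaign, cut at about 24% in these data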
# NadD inh: inhibitors of S. aureus NadD, primary screen, biochemical, colorimetric, uHTS; purified NadD enzyme, colorimetric absorbance read-out; inhibition, % at 20 µM; 0.78% of 360,000 active; AID 602399, 2012; in the data active = inhibition above about 26%
# CSN inh: inhibitors of CSN-mediated cullin deneddylation, primary screen, biochemical, fluorescence polarization, uHTS; Purified CSN, SCF-Nedd8-OG deneddylation; inhibition, % at 12.5 µM; 0.38% of 360,000 active; AID 651999, 2013;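 active = pattern-corrected inhibition above about 35%, with an unprinted fluorescence ratio check between 0.5 and 1.5, limit read from the data, passing the limit was not always enough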
#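 assay system = purified human Csn5 enzyme expressed in HEK293T cells | amount = 0.24 nM enzyme | buffer or medium = Tris/NaCl/DTT buffer, pH 7.5 | reagent = 10 nM SCFSkp2-Nedd8OG | compound = one concentration, 12.5 µM, 0.25% DMSO | times = 90 min reaction at room temperature | signal = FP | read-out basis = % inhibition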
# HNF4A DNA FP: change in binding of human HNF4A to DNA, primary screen, biochemical, fluorescence polarization, FITC-DNA. Hepatocyte nuclear factor 4-alpha (Homo sapiens), P41235. 1 h. activity change, % at 10 µM. 0.3% of 360,000 active. AID 1224865, 2016; in the data active = activity change above about 30%, passing the limit was not always enough
# TPT1 inh confirm: Candida albicans TPT1 inhibitors, confirmation, biochemical, fluorescence polarization, triplicate | shares compounds with TPT1 inhibitor | recombinant caTPT1, RNase T1 coupled | inhibition, % at 5 µM | 74% of 2,400 active;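 active = inhibition above the primary screen limit, the mean inhibition of all tested compounds plus 3 SD, cut at about 25% in these data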
# RNase T1 inh: RNase T1 inhibitors, counter-screen for TPT1 inhibitor project, biochemical, fluorescence polarization; AID 2153, 2009; RNase T1 cleavage, 1536-well; inhibition, % at 5 µM; shares compounds with TPT1 inhibitor; 83% of 2,400 active;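 active = inhibition above the solvent-only control well mean plus 3 SD, limit set per screening run, cut at about 23% in these data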;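 note: inhibitors block cleavage so intact labeled substrate keeps polarization high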
# Target sequence (P00651 whole entry, looked up): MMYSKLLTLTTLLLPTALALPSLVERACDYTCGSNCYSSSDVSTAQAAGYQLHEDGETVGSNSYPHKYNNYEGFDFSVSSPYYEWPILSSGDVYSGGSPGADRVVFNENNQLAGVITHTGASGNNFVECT
# PP1 confirm: PP1 phosphatase inhibitors, confirmation, biochemical, fluorescence, OMFP substrate, triplicate; purified PP1alpha; shares compounds with PP1 counter; 52% of 1,900 active; inhibition, % at 6.7 µM;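 active = mean PP1 inhibition above a set limit taken from the earlier primary screen, cut at about 15% in these data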
# PP5 counter: PP5 phosphatase inhibition by PP1 hits, confirmation, counter-screen for PP1 inhibitor project, biochemical, fluorescence, triplicate. shares compounds with PP1 counter. purified PP5c, OMFP fluorescence. inhibition, % at 6.7 µM. 4% of 1,900 active. AID 2360, 2010;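 active = mean PP5 inhibition over triplicate wells above about 9.5% taken from the earlier PP1 screen, limit read from the data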
# Rpn11 confirm: Rpn11 (PSMD14) deubiquitinase inhibitors, confirmation, biochemical, fluorescence polarization, single concentration; 29% of 1,900 active; shares compounds with Rpn11 block; purified human 26S proteasome, Ub4-pepOG fluorescence polarization; proteasome pretreated with epoxomicin; inhibition, % at 20 µM
# MMP-2 counter-1: MMP-2 enzyme inhibition, confirmation, counter-screen for RPN11 inhibitor project, biochemical, fluorescence, single concentration; inhibition, % at 20 µM; shares compounds with Rpn11 block; 4% of 1,900 active; AID 602330, 2012; recombinant MMP-2, FRET peptide cleavage fluorescence;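 note: human MMP-2 activated beforehand with APMA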
# Thrombin FP: bovine thrombin protease inhibition, confirmation, counter-screen for Rpn11 inhibitor project, biochemical, fluorescence polarization, single concentration | shares compounds with Rpn11 block | 13% of 1,900 active | bovine thrombin cleavage of Ub4-pepOG | inhibition, % at 20 µM;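 active = mean inhibition at least 40% at 20 µM, or signal 3 deviations below plate average, so some actives read negative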
# CSN deneddyl val: Csn5 deneddylation inhibitors, confirmation, biochemical, fluorescence polarization, single concentration, SCF-Nedd8OG substrate; AID 720654, 2013; inhibition, % at 16.6 µM; 62% of 540 active; Csn5 deneddylation of SCF-Nedd8OG, 90 min; shares compounds with CSN inh; in the data active = inhibition above about 50%
# MMP-2 counter-2: MMP-2 protease inhibition counter-screen, confirmation, counter-screen for CSN deneddylation inhibitor project, biochemical, fluorescence, single concentration | shares compounds with CSN inh | recombinant MMP-2, FRET substrate fluorescence, 60 min | inhibition, % at 16.6 µM | 33% of 540 active;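 active = corrected plate-normalized z-score of 5 or more, or -5 or less, or inhibition of 15% or more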
# Thrombin cntr: thrombin (bovine) inhibition, counter-screen for CSN hits; shares compounds with CSN inh; bovine thrombin cleavage of Ub4-pepOG, fluorescence polarization; inhibition, % at 16.6 µM; 49% of 540 active; AID 720656;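 active = inhibition at or above a set limit, with a fluorescence interference ratio between 0.5 and a set maximum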
# A number is an active result; – = inactive; · = no result shown; + = active, no number; ! = a repeat was not active. In the library only some 2.7% were active in any assay of this set; here they are far more common. Cut-off read from the data, not from the text of the source, unless noted: active = inhibition above about 40%; inactive = the rest.
SMILES,Rpn11 block,PP1 counter,TPT1 inhibitor,NadD inh,CSN inh,HNF4A DNA FP,TPT1 inh confirm,RNase T1 inh,CSN deneddyl val,MMP-2 counter-2,Thrombin cntr,others
COc1ccc2nc(/N=C/c3c(O)n(-c4cccc(Cl)c4)c(=O)[nH]c3=O)sc2c1,47.5,–,54.9,–,–,–,–,–,·,·,·,Rpn11 confirm=–;MMP-2 counter-1=–;Thrombin FP=–
Cn1c(O)c(/C=C/C=Nc2ccccc2)c(=O)n(C)c1=S,118.1,–,133.7,–,75.0,95.0,66.6,74.3,·,-100.4,–,Rpn11 confirm=113.0;MMP-2 counter-1=–;Thrombin FP=+
CCCCn1c(=O)c(C=Nc2ccc(Cl)cc2)c(O)n(Cc2ccco2)c1=O,·,–,–,–,–,–,·,·,·,·,·,
COC(=O)C1(C(=O)O)Cc2cc([N+](=O)[O-])ccc2N2CCCC21 (centres undefined),–,–,–,–,–,–,·,·,·,·,·,
O=C1NC(=O)N(Cc2ccc(F)cc2)C(=O)/C1=C\C=C\c1ccco1,·,20.6,90.2,–,99.3,–,48.3,62.6,72.5,–,17.1,PP1 confirm=23.4;PP5 counter=–
COc1ccc(CN2C(=O)NC(=O)/C(=C/c3ccoc3)C2=O)cc1,186.4,–,174.5,–,–,–,–,32.1,·,·,·,Rpn11 confirm=96.4;MMP-2 counter-1=43.9;Thrombin FP=–
CCc1ccccc1N1C(=O)/C(=C/c2ccc(N3CCN(C)CC3)o2)C(=O)NC1=S,·,–,106.2,–,128.4,54.8,142.3,137.7,–,–,77.4,
COc1ccc(-n2c(O)c(/C=C3\C=Nc4ccc(Br)cc43)c(=O)[nH]c2=O)cc1,65.1,–,33.3,–,–,–,25.5,31.9,·,·,·,Rpn11 confirm=–;MMP-2 counter-1=–;Thrombin FP=–
CN(C)C1C(=O)C(C(N)=O)=C(O)C2(O)C(=O)C3=C(O)c4c(O)cccc4C(C)(O)C3CC12 (centres undefined),–,–,–,–,–,–,·,·,·,·,·,
COC(=O)C1=C(c2ccc(-c3ccccc3)c(F)c2)C[C@@H]2CC[C@H]1N2C(=O)NCc1ccco1,–,–,·,–,–,–,·,·,·,·,·,
C/C=C/CC#N,–,–,·,–,–,–,·,·,·,·,·,
O=C1NC(=O)N(c2ccc3c(c2)OCO3)C(=O)/C1=C\c1ccc(N2CCCCC2)o1,·,–,126.3,–,88.8,–,147.6,145.2,138.1,–,–,
CN(C(=O)CN1CC=C(c2ccccc2)CC1)c1c(N)n(Cc2ccccc2)c(=O)[nH]c1=O,–,–,–,–,–,–,·,·,·,·,·,
O=c1[nH]c(CN2CC=C(c3ccccc3)CC2)nc2scc(-c3ccccc3)c12,49.9,–,54.4,–,–,–,31.9,45.1,·,·,·,Rpn11 confirm=57.6;MMP-2 counter-1=–;Thrombin FP=–
COc1ccc(-n2c(O)c(C=NCCCn3ccnc3)c(=O)[nH]c2=O)cc1,–,–,–,–,–,–,·,·,·,·,·,
O=c1[nH]c(=O)n(CC2CCCO2)c(O)c1/C=C1\C=Nc2ccccc21 (centres undefined),47.5!,–,36.6!,–,–,–,–,23.5,·,·,·,Rpn11 confirm=–;MMP-2 counter-1=–;Thrombin FP=–
O=C1NC(=O)N(c2ccccc2)C(=O)/C1=C\C=C\c1ccccc1,–,–,–,–,–,–,·,·,·,·,·,
c1ccc(N2C3C4CC(C5CCCC54)C32)cc1 (centres undefined),–,·,·,–,–,–,·,·,·,·,·,
C=CCn1c(O)c(C=Nc2ccc(N(CC)CC)cc2)c(=O)[nH]c1=O,–,–,–,–,–,–,·,·,·,·,·,
CC(C)c1ccc(N2C(=O)NC(=O)/C(=C/C=C/c3ccco3)C2=O)cc1,·,17.3,102.2,–,135.4,65.6,69.6,72.4,–,–,51.5,
CCN(CC)c1ccc(/C=C2\C(=O)NC(=O)N(Cc3ccco3)C2=O)cc1,–,–,37.8,–,53.9,–,93.1,111.7,85.0,–,–,
O=c1[nH]cnc2nc(-c3ccc(N(CCCl)CCCl)cc3)[nH]c12,–,·,·,–,–,–,·,·,·,·,·,
C[C@]12CCC3C(CC[C@H]4C[C@H](OC(=O)c5cccnc5)CC[C@]34C)C1CCC2=O (some centres undefined),–,·,·,–,–,–,·,·,·,·,·,
Cc1cc(C)cc(N2C(=O)NC(=O)/C(=C\C=C\c3ccco3)C2=O)c1,–,–,46.8,–,58.9,–,44.9,61.6,58.9,–,24.2,
CCc1ccc(N2C(=O)NC(=O)/C(=C\C=C\c3ccco3)C2=O)cc1,·,–,57.5,–,86.0,–,51.1,68.0,–,–,–,

# Screening results (PubChem)
